# STAT1 activator: STAT1 signaling activation | NIH 3T3 STAT1-luciferase reporter, IFN-gamma, luminescence; 100% = IFN-gamma alone, no compound | activation (% of control), % at 5.5 µM | 200,000 tested, 2.6% active;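 active = activation above the screen-wide mean activation plus 3 SD, cut at about 130% in these data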;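 also: raw ratio to IFN-gamma control signal so 100% means no change and 0% no light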
# APP 5'UTR act: activates APP 5'UTR luciferase reporter; activation, % at 2 µM; SH-SY5Y APP 5'UTR luciferase reporter, luminescence; zero percent = DMSO vehicle wells; 190,000 tested, 1% active; AID 1276;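 active = activation above a set limit, based on mean plus 3 SD of controls, cut at about 140% in these data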
# Mdm2 ligase inh: inhibitors of human Mdm2 E3 ubiquitin ligase. Q00987. cell-based MDM2 ubiquitination luciferase reporter, 2 h; 0 = plate control, 100 = twice control, blank-subtracted. signal enhancement, % at 5 µM. 210,000 tested, 0.11% active. AID 1230;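 active = signal enhancement of 30% or more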;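 also: luminescence tracks abundance of the self-degrading MDM2-luciferase fusion protein; higher signal means inhibition of MDM2 E3 ligase activity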
#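 Assay system: stable mammalian line carrying autodegrading MDM2–luciferase fusion reporter; amount: 2000 cells seeded into each well; buffer or medium: DMEM; benchmarks: plate control and blank wells; signal: luciferase luminescence; timing: 2 h compound exposure at 37 °C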
# NF-kB expr up: compounds increasing NF-kB expression in human neuronal cells; NF-kB reporter expression; stronger effect = higher value; fold change at 12.5 µM; 190,000 tested, 1.6% active; AID 1239; in the data active = fold change above about 3.3
# Wee1 stabilizer: blocks degradation of human Wee1 kinase; P30291; HeLa Luc-Wee1K328M stability, luciferase luminescence; 100% = proteasome inhibitor MG132 effect; reporter increase, % at 5 µM; 220,000 tested, 1.2% active; AID 1321;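 active = activation above the mean of all tested compounds plus 3 SD, set per screening run, cut at about 8.8% in these data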;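 also: cells exposed to compound for 20 h before luminescence read; 0% = DMSO alone and 100% = MG132 at 30 µM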
# Target sequence (P30291 whole entry K328M): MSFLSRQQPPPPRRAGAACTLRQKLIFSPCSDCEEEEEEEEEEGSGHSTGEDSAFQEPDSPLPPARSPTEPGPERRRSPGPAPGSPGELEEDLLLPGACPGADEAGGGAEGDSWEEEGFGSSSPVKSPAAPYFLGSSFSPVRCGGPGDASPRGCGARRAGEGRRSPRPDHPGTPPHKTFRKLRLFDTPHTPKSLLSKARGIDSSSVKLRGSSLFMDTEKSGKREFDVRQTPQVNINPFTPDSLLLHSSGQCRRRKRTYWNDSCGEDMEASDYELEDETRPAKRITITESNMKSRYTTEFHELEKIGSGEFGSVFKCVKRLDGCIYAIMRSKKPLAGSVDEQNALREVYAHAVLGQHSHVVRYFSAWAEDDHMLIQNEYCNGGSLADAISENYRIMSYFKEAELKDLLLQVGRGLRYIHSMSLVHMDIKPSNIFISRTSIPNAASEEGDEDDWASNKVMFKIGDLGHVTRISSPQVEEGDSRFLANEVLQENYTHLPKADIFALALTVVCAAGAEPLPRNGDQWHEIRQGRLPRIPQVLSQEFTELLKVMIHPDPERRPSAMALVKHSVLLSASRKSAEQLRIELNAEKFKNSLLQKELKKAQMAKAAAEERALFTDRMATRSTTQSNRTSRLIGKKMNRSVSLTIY
# p97 inhibitor: inhibitors of human p97 ATPase; inhibition, % at 8 µM; recombinant p97 ATPase, Kinase-Glo ATP luminescence, 3 h; P55072; 220,000 tested, 0.42% active; in the data active = inhibition above about 15%;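 also: 0% = DMSO vehicle and 100% = wells lacking enzyme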
# STAT1 act conf: confirmation of STAT1 signaling activators | shares compounds with STAT1 activator | NIH 3T3 STAT1-luciferase reporter, IFN-gamma potentiation, luminescence; 100% = IFN-gamma EC80 alone, no compound | activation (% of control), % at 5.7 µM | 1,200 tested, 97% active | AID 1262;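 active = activation above a set limit carried over from the earlier primary STAT1 screen, cut at about 140% in these data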;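 also: simple ratio to median IFN-gamma plus DMSO wells so 0% means no light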
# NFkB act: counter-screen for STAT1 activators: NF-kappaB activation; shares compounds with STAT1 activator; AID 1306; activation (% of control), % at 5.7 µM; 1,200 tested, 43% active; HEK293T NF-kB luciferase reporter, TNF-alpha stimulated, luminescence; 100% = TNF-alpha with vehicle only;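 active = activation above the mean of solvent-only control wells plus 3 SD, set per campaign, cut at about 130% in these data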;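 also: TNF-alpha given at a submaximal dose yielding about 80% of full reporter signal; values are well signal over median control so 100% means no change and 0% no light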
# STAT3 act 2: activates human STAT3, counter-screen to STAT1 activators. 1,200 tested, 46% active. U3A cells STAT3-luciferase reporter, IL-6, luminescence; cells lack STAT1; 100 = IL-6 alone, no compound effect. shares compounds with STAT1 activator. AID 1316. activation (% of control), % at 5.7 µM;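 active = activation above the solvent-only control well mean plus 3 SD, set per plate batch, cut at about 110% in these data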;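 also: 0% = no luminescence and 100% = median IL-6 plus DMSO wells; higher means more STAT3 reporter activation so hits are non-selective activators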
# The depositor's hits bear a star; . = no result given. Most compounds without a hit are left out; they make up all but 4.6% or so of the library.
SMILES,STAT1 activator,APP 5'UTR act,Mdm2 ligase inh,NF-kB expr up,Wee1 stabilizer,p97 inhibitor,STAT1 act conf,NFkB act,STAT3 act 2
Cn1c(=O)c(=O)n(C)c2cc(S(=O)(=O)N3CCCC3C(=O)NCc3cccs3)ccc21 (centres undefined),.,.,-12,.,-1,4,.,.,.
COc1nc(N=C(N)N)nc2ccc(C)cc12,115,8,-18,1.2,-3,2,.,.,.
Cc1cc(=O)[nH]c(SCC(=O)Nc2ccc(Cl)cn2)n1,101,6,-5,1.2,-2,1,.,.,.
O=C(Nc1ccc2c(c1)OCCO2)c1cccs1,153*,142*,-9,5.2*,1,-3,173*,125,108
CC(=O)Nc1ccc2c(c1)C(=O)c1ccccc1C2=O,156*,186*,-26,3.9*,-2,2,203*,139*,106
O=C(CN1C(=O)C2C3CC(C(Br)C3Br)C2C1=O)Nc1ccc(C(=O)O)cc1 (centres undefined),.,.,2,.,-2,-1,.,.,.
Cn1cc(Cl)c(C(=O)Nc2nc3ccc(Cl)cc3s2)n1,151*,73,-26,3.2,6,1,171*,138*,100
NC(=O)C1=C[C@@H](c2ccc(Br)cc2)C[C@@H](OCc2ccc(CO)cc2)O1,96,33,.,1,1,3,.,.,.
Clc1ccc(OCc2nc(-c3ccncc3)no2)c(Br)c1,152*,250*,-19,4*,-1,-6,233*,141*,123*
Cc1cc(C)n(-c2nc3ccccc3s2)n1,122,38,5,2.1,-5,3,.,.,.
Cc1ccc(C(=O)COC(=O)c2ccc(O)cc2)cc1,153*,149*,-25,6.2*,10*,6,170*,121,122*
CC(=O)Cc1nsc(Nc2ccc(Cl)cc2)n1,120,17,-8,1.6,2,-1,.,.,.
Clc1ccc(-c2nnc(-c3ccccc3Cl)o2)cc1,161*,202*,-62,5.3*,3,-4,218*,123,95
COc1ccc(Nc2nc(-c3cccs3)cs2)c(OC)c1,164*,59,-6,7*,8,1,216*,139*,118*
CCOC(=O)c1sc(NC(=O)Nc2ccc(F)cc2)nc1C,160*,121,-44,5.3*,4,-6,236*,135*,112*
Cc1nn(-c2ccccc2)c(Cl)c1C(=O)NCCN(C)C,102,8,-8,1,8,-3,.,.,.
COc1ccc2c(C)nc(Nc3nc(C)c(C)c(=O)[nH]3)nc2c1,200*,2,-25,1.9,2,1,174*,128,111*
CCOC(=O)c1ccc(OS(=O)(=O)c2ccccc2)c(OC)c1,174*,114,8,3.8*,2,-2,185*,141*,123*
CCOC(=O)c1sc(NC(=O)Nc2ccccc2)cc1C,189*,173*,-15,9.5*,2,6,222*,123,107
Cn1c(=NC(=O)c2ccccc2[N+](=O)[O-])sc2cc(S(C)(=O)=O)ccc21,177*,178*,-21,1.3,4,4,249*,117,108
N#Cc1c(Cl)cccc1N1CCC(C(N)=O)CC1,.,.,-4,.,-1,12,.,.,.
O=C(Nc1nc2ccccc2s1)NC1CCCCC1,161*,144*,-34,9.2*,4,2,226*,132,117*
O=C(Nc1ccon1)c1ccc(OC2CCCC2)cc1,155*,93,-19,4.5*,6,-5,166*,129,114*
CC(C)(C)C1CCc2c(C(=O)NNC(=O)/C=C/C(=O)O)csc2C1 (centres undefined),96,-5,-9,1.2,6,5,.,.,.
O=C(COc1ccc(F)cc1Br)NCc1ccccn1,116,16,-14,1.7,0,-3,.,.,.
SMILES,STAT1 activator,APP 5'UTR act,Mdm2 ligase inh,NF-kB expr up,Wee1 stabilizer,p97 inhibitor,STAT1 act conf,NFkB act,STAT3 act 2
Cc1ccc(-c2nn3cnnc3c3ccccc23)cc1,98,-7,22,0.91,4,3,.,.,.
Cc1ccc(S(=O)(=O)n2nccc2-c2c(-c3ccc(Cl)cc3)noc2C)cc1,.,.,-11,.,3,4,.,.,.
Cc1cccnc1Nc1nc(-c2ccc(O)cc2)cs1,151*,84,-16,7.4*,3,-2,205*,141*,111*
COc1cc(/C=N/OCC(=O)Nc2cc(C)cc(C)c2)ccc1OCc1ccc(Cl)cc1,152*,102,-10,4.1*,8,-4,183*,132,113*
COc1cc(/C=N/NC2=NC(C)(C)Cc3ccccc32)cc(OC)c1OC,90,-3,-6,0.8,4,-8,.,.,.
CC1(C)Cc2c(C#N)c(NCCN3CCOCC3)nc(-c3ccco3)c2CO1,98,1,2,1.2,3,-2,.,.,.
O=C(c1ccccc1)c1ccc(N2CCCC2)cc1,151*,46,0,1.9,3,-7,143*,116,101
CS(=O)(=O)c1nc(-c2ccc(Br)cc2)cc(-c2ccccc2)c1C#N,102,-2,1,0.96,-2,9,.,.,.
C/C(CC(=O)NC1CCCCC1)=N\NC(=O)Cc1ccc(-c2ccccc2)cc1,101,16,-6,1.3,-3,9,.,.,.
O=c1/c(=C/c2ccccn2)sc2nc3ccccc3n12,184*,66,-68,4.8*,-1,4,289*,138*,158*
O=C(Nc1ccc(-c2noc(-c3cccs3)n2)cc1)c1cccnc1,157*,110,-84,3.8*,2,7,197*,136*,109
N#CC1=C(N)N(c2ccc(F)cc2)C2=C(C1c1ccc(O)cc1)S(=O)(=O)CC2 (centres undefined),96,32,-5,1.2,-2,3,.,.,.
CCOC(=O)N/C(N)=N/c1nc2ccccc2s1,166*,199*,-18,7*,4,1,210*,125,99
CCOc1ccc(NC(C(=O)Nc2cccc(C(C)=O)c2)c2ccccc2)cc1 (centres undefined),97,-5,.,0.85,1,-6,.,.,.
COc1ccc(C(=O)Nc2ccc(SC(F)F)cc2)cc1,164*,164*,-6,3.1,1,-3,182*,141*,89
CN(Cc1ccccn1)C(=O)CC1C(=O)NCCN1Cc1cccc(Oc2ccccc2)c1 (centres undefined),96,13,-21,0.95,-1,4,.,.,.

# Screening results from PubChem BioAssay.
